Holding throughout (type): functional
Assay [1] concerns Candida. Briefly: Compound was tested for inherent antifungal geometric minimum inhibitory concentration (GMMIC) against Candida albicans and Candida tropicalis in serial dilution from 64 to 0.0313 ug/mL. A digest of the protocol: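 Eagle's minimum essential medium, pH 7.0. Compound in DMSO or ethanol, serially diluted in medium, inoculum 5×10^2/cc. Incubated at 37 °C under CO2 for 48 h. MIC is the lowest concentration with complete visible growth inhibition in microtiter wells. Geometric mean over C. albicans and C. tropicalis strains.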

Assay [2] concerns Arthrodermataceae. Put plainly: Compound was tested for inherent antifungal geometric minimum inhibitory concentration (GMMIC) against Dermatophytes in serial dilution from 64 to 0.0313 ug/mL. An outline of the steps: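 Sabouraud dextrose broth, pH 5.7, inoculum ~10^4/cc, 27 °C, read visually at 72 h. MIC is the lowest concentration giving complete growth inhibition. Compound in DMSO or ethanol, serially diluted in broth. Geometric mean over T. mentagrophytes D24 and D30, T. rubrum D54 and D61, T. tonsurans D73 and M. canis D18.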

For assay [3], the system named is Aspergillus sp. Briefly: Compound was tested for inherent antifungal geometric minimum inhibitory concentration (GMMIC) against Aspergillus in serial dilution from 64 to 0.0313 ug/mL. A digest of the protocol: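 Broth microdilution in Sabouraud dextrose broth, pH 5.7. Compound dissolved in DMSO or ethanol and serially diluted in medium. Inoculum ~10^4/cc, incubated at 27 °C for 72 h. MIC is the lowest concentration giving complete growth inhibition by visual reading. Geometric mean taken across the Aspergillus isolates.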

`CCC(CC)n1ncn(-c2ccc(N3CCN(c4ccc(OC[C@H]5CC[C@](Cn6cncn6)(c6ccc(F)cc6F)O5)cc4)CC3)cc2)c1=O`: the results for the GMMIC in assay [1], in assay [2] and in assay [3] were 0.02 µg/mL, “>=0.35 ug ml-1” and 0.25 µg/mL, respectively.

Consider `CCC(CC)n1ncn(-c2ccc(N3CCN(c4ccc(OC[C@@H]5CC[C@@](Cn6cncn6)(c6ccc(F)cc6F)O5)cc4)CC3)cc2)c1=O`, for which the GMMIC result is on record as “<=0.1 ug ml-1” in assay [1], “>=128 ug ml-1” in assay [2] and “>=128 ug ml-1” in assay [3].

Consider `CCC(CC)n1ncn(-c2ccc(N3CCN(c4ccc(OC[C@@H]5CO[C@@](Cn6cncn6)(c6ccc(F)cc6F)C5)cc4)CC3)cc2)c1=O`, for which the GMMIC entry in assay [1] is “<=0.04 ug ml-1”; in assay [2], “>=0.06 ug ml-1”; in assay [3], 0.04 µg/mL.

Regarding `CCC(CC)n1ncn(-c2ccc(N3CCN(c4ccc(OC[C@H]5CO[C@](Cn6cncn6)(c6ccc(F)cc6F)C5)cc4)CC3)cc2)c1=O`, the GMMIC was 0.27 µg/mL in assay [1], “>=128 ug ml-1” in assay [2] and “>=128 ug ml-1” in assay [3].

Take `CCC(C)n1ncn(-c2ccc(N3CCN(c4ccc(OCC5COC(Cn6cncn6)(c6ccc(Cl)cc6Cl)O5)cc4)CC3)cc2)c1=O` (racemic) [ITRACONAZOLE]: the GMMIC is 0.04 µg/mL in assay [1], “>=0.89 ug ml-1” in assay [2] and 0.3 µg/mL in assay [3].

The record behind these values is ChEMBL document CHEMBL1135167, “Synthesis and antifungal activity of the 2,2,5-tetrahydrofuran regioisomers of SCH 51048” (2002).
